Data as given in ChEMBL document CHEMBL1136656, “Synthesis and Biological activity of kappa opioid receptor agonists. Part 2: preparation of 3-aryl-2-pyridone analogues generated by solution- and solid-phase parallel synthesis methods” (Bioorg Med Chem Lett, 2003).
pIC50: −log10 of the molar value. Values belong to the molecule of their own block, whether it stands above or below them.

Experiments:
[1] = biological target: Delta-type opioid receptor (Homo sapiens, UniProt P41143); experiment: Inhibition of [125I]deltorphin binding to human delta opioid receptor from membranes of HEK293 cells; type: cell membranes
Chain of Delta-type opioid receptor (P41143 whole entry): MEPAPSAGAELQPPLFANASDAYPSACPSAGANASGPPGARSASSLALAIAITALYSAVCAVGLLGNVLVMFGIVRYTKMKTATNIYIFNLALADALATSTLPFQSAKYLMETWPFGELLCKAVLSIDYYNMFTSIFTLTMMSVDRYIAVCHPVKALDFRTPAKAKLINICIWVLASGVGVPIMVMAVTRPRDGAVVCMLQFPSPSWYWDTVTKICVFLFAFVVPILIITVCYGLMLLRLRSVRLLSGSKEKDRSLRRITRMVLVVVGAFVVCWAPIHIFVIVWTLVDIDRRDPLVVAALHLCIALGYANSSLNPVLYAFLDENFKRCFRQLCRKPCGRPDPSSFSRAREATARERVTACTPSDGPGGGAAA
Method in brief: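 Displacement of [125I]-Deltorphin from membranes of HEK293 cells overexpressing human delta opioid receptor, read by classical filter binding. IC50 came from full dose–response curves on purified material, in single determinations.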

[2] = biological target: T1, Kappa-type opioid receptor (Homo sapiens, UniProt P41145); experiment: Inhibition of [125I]-(D-Pro10)-Dynorphin A binding to human kappa opioid receptor from membranes of HEK293 cells; type: cell membranes
T1 sequence (P41145 whole entry): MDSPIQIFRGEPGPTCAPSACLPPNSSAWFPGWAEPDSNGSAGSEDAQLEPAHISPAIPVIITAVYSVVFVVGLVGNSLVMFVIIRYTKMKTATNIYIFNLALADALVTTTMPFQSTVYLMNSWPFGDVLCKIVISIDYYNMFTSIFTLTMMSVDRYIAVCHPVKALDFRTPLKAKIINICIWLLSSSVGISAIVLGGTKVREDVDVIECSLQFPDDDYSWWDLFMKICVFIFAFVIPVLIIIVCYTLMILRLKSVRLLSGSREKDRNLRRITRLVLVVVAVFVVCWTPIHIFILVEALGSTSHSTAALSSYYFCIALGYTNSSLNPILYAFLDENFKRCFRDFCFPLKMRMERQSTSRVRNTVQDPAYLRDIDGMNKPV
Method in brief: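 Classical filter binding on membranes from HEK293 cells overexpressing human kappa opioid receptor, measuring displacement of [125I]-(D-Pro10)-Dynorphin A. Purified compounds were run as full dose–response curves and reported as mean IC50 ± SEM. Crude or partially purified mixtures were screened at a single concentration for percent inhibition of radioligand binding.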

Mu-type opioid receptor = Mu-type opioid receptor (Homo sapiens, UniProt P35372); experiment: Inhibition of [125I]Enkephalin binding to human mu opioid receptor from membranes of HEK293 cells; type: cell membranes
Chain of Mu-type opioid receptor (P35372 whole entry): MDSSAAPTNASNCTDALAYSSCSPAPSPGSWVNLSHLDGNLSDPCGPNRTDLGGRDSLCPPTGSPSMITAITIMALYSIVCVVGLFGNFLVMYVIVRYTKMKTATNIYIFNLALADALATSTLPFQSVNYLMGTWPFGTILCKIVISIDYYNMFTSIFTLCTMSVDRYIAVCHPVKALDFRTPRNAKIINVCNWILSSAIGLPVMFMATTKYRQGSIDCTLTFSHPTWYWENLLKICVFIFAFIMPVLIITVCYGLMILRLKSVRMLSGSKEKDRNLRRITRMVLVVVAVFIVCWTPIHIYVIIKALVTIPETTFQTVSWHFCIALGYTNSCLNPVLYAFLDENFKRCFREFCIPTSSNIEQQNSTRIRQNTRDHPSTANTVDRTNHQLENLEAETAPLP
Method in brief: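 Filter binding on membranes of HEK293 cells overexpressing human mu opioid receptor, measuring displacement of [125I]-Enkephalin. IC50 came from full dose–response curves on purified material, in single determinations.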

[3] = biological target: T1, Kappa-type opioid receptor; experiment: Effective dose for agonistic activity towards human kappa opioid receptor from membranes of HEK293 cells was determined by radiolabeled [35S]GTP-gamma-S, assay; type: functional, cell membranes
[4] = biological target: T1, Kappa-type opioid receptor; experiment: Inhibitory concentration against [125I]-(D-Pro10)-Dynorphin A binding to human kappa opioid receptor from membranes of HEK293 cells; type: cell membranes; settings: concentration not given here
Method in brief: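 Filter binding on membranes from HEK293 cells overexpressing the human kappa opioid receptor. Displacement of [125I]-(D-Pro10)-Dynorphin A was measured, with full dose–response curves on purified material. IC50 is the mean of determinations, quoted with SEM.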

pIC50 [1]: 5.25 | pIC50 [2]: 6.38 | pIC50 (Mu-type opioid receptor): < 5.00
Compound: O=C(O)COc1cccc(C(CN2CCCC2)n2cccc(-c3ccc(C(F)(F)F)cc3)c2=O)c1 (stereo unspecified)

Compound: COc1ccccc1-c1cccn(C(CN2CCC(O)C2)c2ccccc2)c1=O (stereo unspecified)
pIC50 [1]: < 5.00 | pIC50 [2]: 7.03

Compound: O=c1c(-c2ccc(C(F)(F)F)cc2)cccn1C(CN1CCOCC1)c1ccccc1 (stereo unspecified)
pIC50 [1]: < 5.00 | pIC50 [2]: 6.15 | pIC50 (Mu-type opioid receptor): < 5.00

Compound: O=c1c(-c2ccc(Cl)cc2Cl)cncn1C(CN1CCCC1)c1ccccc1 (stereo unspecified)
ED50 [3]: 615 nM | pIC50 [1]: < 5.00 | pIC50 [2]: 7.39 | pIC50 (Mu-type opioid receptor): 5.02

Compound: COc1ccc(F)cc1-c1cccn(C(CN2CCC(O)C2)c2ccccc2)c1=O (stereo unspecified)
ED50 [3]: 32 nM | pIC50 [1]: 6.34 | pIC50 [2]: 8.26 | pIC50 (Mu-type opioid receptor): < 5.00

Compound: CC(=O)c1ccc(-c2cccn(C(CN3CCC(O)C3)c3ccccc3)c2=O)cc1 (stereo unspecified)
pIC50 [1]: < 5.00 | pIC50 [2]: 7.85 | pIC50 (Mu-type opioid receptor): 5.76

inhibition [4]: 41%
Compound: O=C(O)c1cccc(-c2cccn(C(CN3CCC(O)C3)c3ccccc3)c2=O)c1 (stereo unspecified)

Compound: O=c1c(-c2ccc(Cl)cc2Cl)cccn1C(CN1CCCC1)c1ccccc1 (stereo unspecified)
pIC50 [1]: < 5.00 | pIC50 [2]: 8.64 | pIC50 (Mu-type opioid receptor): 5.68

Compound: O=c1c(Nc2ccc(C(F)(F)F)cc2)cccn1C(CN1CCCC1)c1ccccc1 (stereo unspecified)
pIC50 [1]: < 5.00 | pIC50 [2]: 7.09 | pIC50 (Mu-type opioid receptor): 5.00

Compound: O=Cc1ccccc1-c1cccn(C(CN2CCC(O)C2)c2ccccc2)c1=O (stereo unspecified)
pIC50 [1]: < 5.00 | pIC50 [2]: 7.89

Compound: Cc1cc(-c2cccn(C(CN3CCC(O)C3)c3ccccc3)c2=O)ccc1F (stereo unspecified)
pIC50 [1]: < 5.00 | pIC50 [2]: 8.08 | pIC50 (Mu-type opioid receptor): < 5.30

Compound: O=c1c(-c2ccccc2)cncn1C(CN1CCCC1)c1ccccc1 (stereo unspecified)
pIC50 [2]: 5.75

Compound: O=c1c(-c2cccc(CO)c2)cccn1C(CN1CCC(O)C1)c1ccccc1 (stereo unspecified)
pIC50 [1]: < 5.00 | pIC50 [2]: 8.02 | pIC50 (Mu-type opioid receptor): < 5.30

Compound: O=c1c(-c2ccc(F)cc2)cccn1C(CN1CCC(O)C1)c1ccccc1 (stereo unspecified)
pIC50 [1]: < 5.00 | pIC50 [2]: 7.48 | pIC50 (Mu-type opioid receptor): < 5.00

Compound: O=c1c(-c2ccccc2)cccn1C(CN1CCC(O)C1)c1ccccc1 (stereo in doubt; 20a)
pIC50 [1]: < 5.00 | pIC50 [2]: 6.33 | pIC50 (Mu-type opioid receptor): < 5.00

Compound: Cc1ccc(C(C)Nc2cccn(C(CN3CCCC3)c3ccccc3)c2=O)cc1 (stereo unspecified)
pIC50 [1]: < 5.00 | pIC50 [2]: 6.48 | pIC50 (Mu-type opioid receptor): < 5.00

Compound: COc1ccc(C(CN2CCCC2)n2cccc(-c3ccc(C(F)(F)F)cc3)c2=O)cc1 (stereo unspecified)
pIC50 [1]: < 5.00 | pIC50 [2]: 6.49 | pIC50 (Mu-type opioid receptor): < 5.00

Compound: COc1cccc(OC)c1-c1cccn(C(CN2CCC(O)C2)c2ccccc2)c1=O (stereo unspecified)
pIC50 [1]: < 5.00 | pIC50 [2]: 8.01 | pIC50 (Mu-type opioid receptor): 5.41

Compound: O=C1COc2ccc(C(CN3CCCC3)n3cccc(-c4ccc(C(F)(F)F)cc4)c3=O)cc2N1 (stereo unspecified)
pIC50 [1]: < 5.00 | pIC50 [2]: 7.24 | pIC50 (Mu-type opioid receptor): < 5.00

Compound: O=c1c(-c2cccc(OC(F)(F)F)c2)cccn1C(CN1CCC(O)C1)c1ccccc1 (stereo unspecified)
pIC50 [1]: < 5.00 | pIC50 [2]: 7.66 | pIC50 (Mu-type opioid receptor): < 5.30

Compound: COc1ccc(Cl)cc1-c1cccn(C(CN2CCC(O)C2)c2ccccc2)c1=O (stereo unspecified)
pIC50 [1]: < 5.00 | pIC50 [2]: 7.28 | pIC50 (Mu-type opioid receptor): 6.72

Compound: O=c1c(-c2ccccc2)ccnn1C(CN1CCCC1)c1ccccc1 (stereo unspecified)
pIC50 [2]: 6.26

Compound: O=c1c(-c2ccccc2)cccn1C(CN1CCC(O)C1)c1ccccc1 (stereo in doubt; 14f)
pIC50 ([1]; hek293): < 5.00 | pIC50 [2]: 6.33 | pIC50 (Mu-type opioid receptor; hek293): < 5.00

pIC50 [2]: < 5.00
Compound: O=c1c(-c2ccc(C(F)(F)F)cc2)cccn1C(Cn1ccnc1)c1ccccc1 (stereo unspecified)

Compound: CC(=O)c1ccc(-c2cccn(C(CN3CCC(O)C3)c3ccccc3)c2=O)s1 (stereo unspecified)
pIC50 [1]: < 5.00 | pIC50 [2]: 7.42 | pIC50 (Mu-type opioid receptor): < 5.00

Compound: Cc1ccc(Nc2cccn(C(CN3CCCC3)c3ccccc3)c2=O)cc1 (stereo unspecified)
pIC50 [1]: < 5.00 | pIC50 [2]: 7.03

Compound: Nc1cccc(-c2cccn(C(CN3CCC(O)C3)c3ccccc3)c2=O)c1 (stereo unspecified)
pIC50 [1]: < 5.00 | pIC50 [2]: 7.60 | pIC50 (Mu-type opioid receptor): 5.54

pIC50 [1]: < 5.00 | pIC50 [2]: 5.85 | pIC50 (Mu-type opioid receptor): < 5.00
Compound: O=c1c(-c2ccc(C(F)(F)F)cc2)cccn1C(CN1C=CC=CC=N1)c1ccccc1 (stereo unspecified)

pIC50 [2]: < 6.00
Compound: O=c1c(Nc2ccccc2)cccn1C(CN1CCCC1)c1ccccc1 (stereo unspecified)

Compound: O=c1c(-c2ccccc2)nccn1C(CN1CCCC1)c1ccccc1 (stereo unspecified)
pIC50 [2]: 5.61

Compound: CCN(CC)c1ccc(C(CN2CCCC2)n2cccc(-c3ccc(C(F)(F)F)cc3)c2=O)cc1 (stereo unspecified)
pIC50 [1]: < 5.00 | pIC50 [2]: 5.51 | pIC50 (Mu-type opioid receptor): < 5.00

Compound: COc1ccc(OC)c(-c2cccn(C(CN3CCC(O)C3)c3ccccc3)c2=O)c1 (stereo unspecified)
pIC50 [1]: < 5.00 | pIC50 [2]: 8.16 | pIC50 (Mu-type opioid receptor): 5.65

Compound: O=c1c(-c2ccc(OC(F)(F)F)cc2)cccn1C(CN1CCC(O)C1)c1ccccc1 (stereo unspecified)
pIC50 [1]: < 5.00 | pIC50 [2]: 8.12 | pIC50 (Mu-type opioid receptor): < 5.30
